Source: ChEMBL document CHEMBL4152290, “1H-Benzo[d]imidazoles and 3,4-dihydroquinazolin-4-ones: Design, synthesis and antitubercular activity” (Eur J Med Chem, 2018)
Converted amounts (≈) assume the structure as drawn.

Columns and labels:
[1] = Stability of the compound in PBS containing 10% DMSO at 25 degC measured after 9 hrs by HPLC analysis; format: physicochemical; conditions: buffer
[2] = Stability of the compound in PBS containing 10% DMSO at 25 degC measured after 24 hrs by HPLC analysis; format: physicochemical; conditions: buffer
Danio rerio [3] = organism: Danio rerio; assay: Toxicity in Zebrafish AB embryos assessed as morphological alteration by measuring effect on ocular distance at 3 to 20 uM measured at 2 to 5 days post fertilization by stereomicroscopic method; format: organism-based; conditions: in vivo
Summary of the method: (§1)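 AB embryos are treated from 2 hpf to 5 dpf at 3.0, 15.0 and 20.0 µM in fish water with 1% DMSO, at 28 °C. Controls are fish water and 1% DMSO. Larvae are photographed under a stereomicroscope (3×) at 2 and 5 dpf, n = 30. Body length (µm), ocular distance (µm) and eye surface area (µm²) are measured from the images.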

[4] = Stability of the compound in PBS containing 10% DMSO at 25 degC measured after 6 hrs by HPLC analysis; format: physicochemical; conditions: buffer
Danio rerio [5] = organism: Danio rerio; assay: Cardiotoxicity in Zebrafish AB embryos assessed as heart beat rate at 20 uM measured at 5 days post fertilization by stereomicroscopic method (reference value: 148.1 to 158.2 bpm); format: organism-based; conditions: in vivo, 120 h
[6] = Cytotoxicity against human HaCaT cells assessed as cell viability at 10 ug/ml after 72 hrs by MTT assay (reference value: 100%); format: cell-based; conditions: read-out: Activity
Summary of the method: (§2)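 Cells were grown in DMEM with 10% heat-inactivated FBS and penicillin-streptomycin, seeded at 2×10^3/well (HepG2, HaCat) or 1×10^3/well (Vero), then left 24 h. Compound was applied at 10 µg/mL final (2% DMSO) for 72 h at 37 °C, 5% CO2. MTT 1 mg/mL was added for 3 h, formazan dissolved in DMSO, and A595 read. Viability is expressed relative to 2% DMSO wells; mean ± SEM, triplicates, three independent experiments.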

Danio rerio [7] = organism: Danio rerio; assay: Cardiotoxicity in Zebrafish AB embryos assessed as heart beat rate at 20 uM measured at 2 days post fertilization by stereomicroscopic method (reference value: 128.7 to 146.3 bpm); format: organism-based; conditions: in vivo, 48 h
[8] = tested on: Mycobacterium tuberculosis; assay: Antitubercular activity against Mycobacterium tuberculosis H37Rv ATCC 27294 after 7 days by resazurin dye based assay; format: functional; conditions: H37Rv ATCC 27294, 168 h
Summary of the method: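 Resazurin microtiter MIC in 7H9 with 10% ADC. Two-fold dilutions from 1 mg/mL DMSO stocks span 25.0–0.05, 10.0–0.02 or 0.02–0.0004 µg/mL, with 2.5% DMSO final. Inoculum is bead-declumped culture grown in 7H9/10% OADC/0.05% Tween 80, diluted to OD600 0.006. Plates run 7 days at 37 °C, then 0.01% resazurin for 48 h. MIC is the lowest concentration preventing the blue-to-pink change. Three independent tests.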

Danio rerio [9] = organism: Danio rerio; assay: Cardiotoxicity in Zebrafish AB embryos assessed as heart beat rate at 15 uM measured at 5 days post fertilization by stereomicroscopic method (reference value: 148.1 to 158.2 bpm); format: organism-based; conditions: in vivo, 120 h
[10] = Selectivity index, ratio of cytotoxic concentration for African green monkey Vero cells by MTT assay to MIC for Mycobacterium tuberculosis H37Rv ATCC 27294; format: toxicity; conditions: read-out: Selectivity Index
Danio rerio [11] = organism: Danio rerio; assay: Cardiotoxicity in Zebrafish AB embryos assessed as heart beat rate at 3 uM measured at 2 days post fertilization by stereomicroscopic method (reference value: 128.7 to 146.3 bpm); format: organism-based; conditions: in vivo, 48 h
[12] = Cytotoxicity against African green monkey Vero assessed as cell viability at 10 ug/ml after 72 hrs by neutral red uptake assay (reference value: 100%); format: cell-based; conditions: chlorocebus sabaeus, Vero cells; read-out: Activity
Summary of the method: (§3)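 Seeding was 2×10^3/well for HepG2 and HaCat and 1×10^3/well for Vero. After 24 h, cells received 10 µg/mL final (2% DMSO) for 72 h at 37 °C, 5% CO2. They were washed with PBS, given neutral red 25 µg/mL in serum-free medium for 3 h, washed, and extracted 30 min with acetic acid/EtOH/water 1:50:49. A540 was read. Viability is relative to 2% DMSO controls; mean ± SEM, three experiments in triplicate.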

Danio rerio [13] = organism: Danio rerio; assay: Toxicity in Zebrafish AB embryos assessed as effect on larval survival rate at 3 to 20 uM; format: organism-based; conditions: in vivo
Summary of the method: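 Wild-type AB zebrafish embryos are exposed from 2 hpf to 5 dpf at 3.0, 15.0 and 20.0 µM in fish water with 1% DMSO, at 28 °C on a 14/10 h light-dark cycle. Controls are fish water alone and 1% DMSO. Survival and hatching are checked daily under a stereomicroscope.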

[14] = Selectivity index, ratio of cytotoxic concentration for African green monkey Vero cells by neutral red uptake assay to MIC for Mycobacterium tuberculosis H37Rv ATCC 27294; format: toxicity; conditions: read-out: Selectivity Index
[15] = Stability of the compound in PBS containing 10% DMSO at 37 degC measured immediately by HPLC analysis; format: physicochemical; conditions: read-out: Stability
[16] = Cytotoxicity against African green monkey Vero assessed as cell viability at 10 ug/ml after 72 hrs by MTT assay (reference value: 100%); format: cell-based; conditions: chlorocebus sabaeus, Vero cells; read-out: Activity; summary of the method: as §2
Danio rerio [17] = organism: Danio rerio; assay: Toxicity in Zebrafish AB embryos assessed as morphological alteration by measuring effect on body length of larvae at 3 to 20 uM measured at 2 to 5 days post fertilization by stereomicroscopic method; format: organism-based; conditions: in vivo; summary of the method: as §1
[18] = Cytotoxicity against human HepG2 cells assessed as cell viability at 10 ug/ml after 72 hrs by neutral red uptake assay (reference value: 100%); format: cell-based; conditions: read-out: Activity; summary of the method: as §3
Danio rerio [19] = organism: Danio rerio; assay: Induction of neurological impairment in Zebrafish AB embryos assessed as alteration in locomotor activity by measuring swimming activity at 3 to 20 uM measured at 5 days post fertilization; format: organism-based; conditions: in vivo, 120 h
Summary of the method: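 Larvae were exposed from 2 hpf in fish water with 1% DMSO. At 5 dpf each larva was placed singly in a well of water or treatment solution. After 1 min acclimation, it was video-tracked for 5 min at 15 positions/s, and distance travelled was scored.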

[20] = Cytotoxicity against human HaCaT cells assessed as cell viability at 10 ug/ml after 72 hrs by neutral red uptake assay (reference value: 100%); format: cell-based; conditions: read-out: Activity; summary of the method: as §3
[21] = Stability of the compound in PBS containing 10% DMSO at 25 degC measured immediately by HPLC analysis; format: physicochemical; conditions: read-out: Stability
Danio rerio [22] = organism: Danio rerio; assay: Toxicity in Zebrafish AB embryos assessed as morphological alteration by measuring effect on surface area of eyes at 3 to 20 uM measured at 2 to 5 days post fertilization by stereomicroscopic method; format: organism-based; conditions: in vivo; summary of the method: as §1
[23] = Selectivity index, ratio of cytotoxic concentration for human HepG2 cells by MTT assay to MIC for Mycobacterium tuberculosis H37Rv ATCC 27294; format: toxicity; conditions: read-out: Selectivity Index
[24] = Stability of the compound in PBS containing 10% DMSO at 37 degC measured after 12 hrs by HPLC analysis; format: physicochemical; conditions: read-out: Stability
[25] = Selectivity index, ratio of cytotoxic concentration for human HaCaT cells by neutral red uptake assay to MIC for Mycobacterium tuberculosis H37Rv ATCC 27294; format: toxicity; conditions: read-out: Selectivity Index
[26] = Stability of the compound in PBS containing 10% DMSO at 37 degC measured after 3 hrs by HPLC analysis; format: physicochemical; conditions: read-out: Stability
[27] = Stability of the compound in PBS containing 10% DMSO at 25 degC measured after 3 hrs by HPLC analysis; format: physicochemical; conditions: buffer

Row | SMILES | Stability [1] [%] | Stability [2] [%] | Activity (Danio rerio [3]) | Stability [4] [%] | Activity (Danio rerio [5]) [bpm] | viability at 72 h, 10 ug/ml [6] [%] | Activity (Danio rerio [7]) [bpm] | MIC [8] [µM] | Activity (Danio rerio [9]) [bpm] | selectivity ratio [10] | Activity (Danio rerio [11]) [bpm] | viability at 72 h, 10 ug/ml [12] [%] | Activity (Danio rerio [13]) | selectivity ratio [14] | remaining at 0 h [15] [%] | viability at 72 h, 10 ug/ml [16] [%] | viability at 72 h, 10 ug/ml [18] [%] | Activity (Danio rerio [19]) | viability at 72 h, 10 ug/ml [20] [%] | remaining at 0 h [21] [%] | also measured
1 | O=C(CSc1nc2ccccc2c(=O)[nH]1)NC1CCCCC1 | 118 | 109 | Non-Toxic | 100 | 158.4 | 100 | 155.7 | 0.97 (≈ 0.308 µg/mL) | 163 | ≤ 32 | 149.5 | 92 | Non-Toxic | ≤ 32 | 100 | 90 | 95 | Non-Toxic | 97 | 100 | Activity (Danio rerio [17]): Non-Toxic; Activity (Danio rerio [22]): Non-Toxic; selectivity ratio [23]: ≤ 32; remaining at 12 h [24]: 120%; selectivity ratio [25]: ≤ 32; remaining at 3 h [26]: 109%; Stability [27]: 108%
2 | CC1CCC(NC(=O)CSc2nc3ccccc3c(=O)[nH]2)CC1 (stereo unspecified) | 99 | 111 | Non-Toxic | 97 | 152.2 | 95 | 146.4 | 0.24 (≈ 0.0795 µg/mL) | 150.3 | ≤ 32 | 122.3 | 95 | Non-Toxic | ≤ 32 | 100 | 84 | 96 | Non-Toxic | 94 | 100 | Activity (Danio rerio [17]): Non-Toxic; Activity (Danio rerio [22]): Non-Toxic; selectivity ratio [23]: ≤ 32; remaining at 12 h [24]: 70%; selectivity ratio [25]: ≤ 32; remaining at 3 h [26]: 80%; Stability [27]: 97%
3 | C[C@H]1CC[C@H](NC(=O)CSc2nc3ccccc3c(=O)[nH]2)CC1 | 64 | 26 | Non-Toxic | 67 | 153.8 | 97 | 150.2 | 0.24 (≈ 0.0795 µg/mL) | 157.4 | ≤ 32 | 135.5 | 93 | Non-Toxic | ≤ 32 | 100 | 88 | 97 | Non-Toxic | 97 | 100 | Activity (Danio rerio [22]): Non-Toxic; selectivity ratio [23]: ≤ 32; remaining at 12 h [24]: 70%; selectivity ratio [25]: ≤ 32; remaining at 3 h [26]: 83%; Stability [27]: 76%
4 | O=C(CSc1nc2ccccc2c(=O)[nH]1)NCC1CCCCC1 | 116 | 114 | Non-Toxic | 115 | 152.5 | 98 | 152.6 | 0.94 (≈ 0.312 µg/mL) | 158.9 | ≤ 32 | 140.7 | 97 | Non-Toxic | ≤ 32 | 100 | 89 | 97 | Non-Toxic | 88 | 100 | Activity (Danio rerio [17]): Non-Toxic; Activity (Danio rerio [22]): Non-Toxic; selectivity ratio [23]: ≤ 32; remaining at 12 h [24]: 111%; selectivity ratio [25]: ≤ 32; remaining at 3 h [26]: 106%; Stability [27]: 103%
5 | CC1CCCC(NC(=O)CSc2nc3ccccc3c(=O)[nH]2)C1 (stereo unspecified) | 100 | 100 | Non-Toxic | 102 | 160.9 | 94 | 152.2 | 0.24 (≈ 0.0795 µg/mL) | 157.4 | ≤ 32 | 151.2 | 95 | Non-Toxic | ≤ 32 | 100 | 89 | 95 | Non-Toxic | 88 | 100 | Activity (Danio rerio [17]): Non-Toxic; Activity (Danio rerio [22]): Non-Toxic; selectivity ratio [23]: ≤ 32; remaining at 12 h [24]: 100%; selectivity ratio [25]: ≤ 32; remaining at 3 h [26]: 96%; Stability [27]: 101%
6 | O=C(CSc1nc2ccccc2c(=O)[nH]1)NC1CCCCCC1 | 91 | 122 | Non-Toxic | 90 | 153.8 | 100 | 148.4 | 0.48 (≈ 0.159 µg/mL) | 160.4 | ≤ 32 | 139.6 | 94 | Non-Toxic | ≤ 32 | 100 | 91 | 105 | Non-Toxic | 88 | 100 | Activity (Danio rerio [17]): Non-Toxic; Activity (Danio rerio [22]): Non-Toxic; selectivity ratio [23]: ≤ 32; remaining at 12 h [24]: 81%; selectivity ratio [25]: ≤ 32; remaining at 3 h [26]: 81%; Stability [27]: 80%
